We go through 13 compounds from PubChem BioAssay.

Each structure is given as a SMILES string. Activity calls are given as the source filed them.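 How the source made its calls, unless noted: active means fluorescence slope after compound addition differing from the mean of all tested samples at 99.7% confidence, mostly higher but some lower; inactive means the rest.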

Assay [1] in a line: inhibitors of TNFa-induced NFkB p65 translocation, primary screen, imaging, HUVEC, MLSMR starter and 10KST1 sets (AID 438;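 active means inhibition above 20% together with a positive visual image hit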;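 further: compound added about 3h40 before a 20 min TNFalpha stimulation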;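 on inhibition: signal is the nuclear over cytoplasmic p65 intensity ratio per well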). Conditions: HUVEC TNFa-induced p65 nuclear translocation; cell count: measured here: nuclei count (cytotoxicity indicator), at 2.08 µM; inhibition: at 2 µM, stronger effect = higher value, 0% TNFa-plus-vehicle, 100% no-TNFa wells.
Assay [2] can be described thus: inhibitors of mutant huntingtin aggregation, primary screen, imaging, exon1htt(103Q)mCFP cells, high-content imaging (AID 483;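 active means visual image review flags a hit and inhibition of aggregation exceeds 20%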;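 further: compound exposure lasted 3 days before fixation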;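 on nuclei count: percent of the per-plate median nuclei count of sample wells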). Conditions: exon1htt(103Q)mCFP cell line, aggregate imaging, at 2 µM; inhibition of aggregation: stronger effect = higher value; nuclei count: measured here: cell count, toxicity.
Assay [3] is described as follows: inhibitors of E-selectin induction by TNFa, primary screen, imaging, HUVEC, immunofluorescence, MLSMR starter and 10KST1 sets (AID 487;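 active means visually confirmed hit in the image check and inhibition above 20%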;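 on inhibition: signal is fraction of cell area covered by stained E-selectin grains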;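 on nuclei count: 100% = median nuclei count of all wells on the same plate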). Conditions: HUVEC TNFalpha-induced E-selectin immunofluorescence imaging, at 2 µM; inhibition: stronger effect = higher value; nuclei count: measured here: cell number, toxicity.
In assay [4] the target is Voltage-gated potassium channel subunit beta-2 (Rattus norvegicus) (UniProt P62483). Description: KvBeta enzyme negative modulators, primary screen, biochemical, NADPH fluorescence (AID 622;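 active means fluorescence slope higher than the sample average by over 3 SD, cut at about -0.22 in these data, passing the limit was not always enough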;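 further: slope of raw intensity against log time taken from 70 to 1610 s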). Conditions: recombinant KvBeta, 4-cyanobenzaldehyde reduction, at 10 µM, stronger effect = higher value.
For assay [5] the target is unchanged. Description: KvBeta positive modulators, primary screen, biochemical, NADPH fluorescence (AID 623;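 active means NADPH fluorescence slope more negative than the mean of all samples by about 3 SD, 99.7% confidence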;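 further: fluorescence intensity change per second fitted from 20 to 320 s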). Conditions: Recombinant KvBeta, NADPH fluorescence decrease slope, 10 min; at 10 µM; stronger effect = lower value.
For assay [6], the target named is Muscarinic acetylcholine receptor M4 (Homo sapiens) (UniProt P08173). Description: compounds altering M4/GIRK thallium flux, either direction, primary screen, M4 allosteric agonist project, cell-based, HEK293 M4/GIRK, BTC-AM (AID 625).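 Further: thallium influx through GIRK channels coupled to M4 in HEK293 cells with BTC-AM dye.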 Conditions: at 10 µM, actives lie on both sides. In outline:
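System: HEK293 cells with M4 receptor and GIRK channels | Incubation: Cells overnight at 37 °C, BTC-AM loading 1 h, reads 2 min total | Technique: Kinetic BTC-AM fluorescence sampled at 1 Hz, 10 s pre-addition baseline | Measure: Post-addition slope, 15–24 s, of baseline-normalized fluorescence | Control set: Carbachol positive, DMSO negative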

Assay [7] is described as follows: inhibitors of Sendai virus-induced IRF3 signaling, primary screen, TLR/RLR signaling modifier project, cell-based, Sendai virus stimulus, luciferase, 10K MLSCN set (AID 602276;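 active means inhibition at or above 50% at 10 µM; inactive means inhibition below 50%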;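 further: firefly luciferase from ISG56 promoter only with Renilla not read in this screen; 0% = Sendai virus plus DMSO and 100% = medium plus DMSO without virus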). Conditions: HEK293 RL24 IRF3 luciferase reporter, at 10 µM, stronger effect = higher value. A general note: A reporter such as luciferase makes a cellular process visible.
Assay [8] in a line: inhibitors of poly I:C-induced TLR3 signaling, primary screen, cell-based, poly I:C stimulus, luciferase, 10K MLSCN set (AID 602277;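 active means inhibition of the reporter signal at or above 50%; inactive means inhibition below 50%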). Conditions: HEK293-TLR3 RL24 IRF3 luciferase reporter, at 10 µM, stronger effect = higher value.

Usually inhibition stands for the drop in the measured response relative to a control, in per cent.

Voltage-gated potassium channel subunit beta-2 (Rattus norvegicus), sequence (P62483 whole entry, looked up): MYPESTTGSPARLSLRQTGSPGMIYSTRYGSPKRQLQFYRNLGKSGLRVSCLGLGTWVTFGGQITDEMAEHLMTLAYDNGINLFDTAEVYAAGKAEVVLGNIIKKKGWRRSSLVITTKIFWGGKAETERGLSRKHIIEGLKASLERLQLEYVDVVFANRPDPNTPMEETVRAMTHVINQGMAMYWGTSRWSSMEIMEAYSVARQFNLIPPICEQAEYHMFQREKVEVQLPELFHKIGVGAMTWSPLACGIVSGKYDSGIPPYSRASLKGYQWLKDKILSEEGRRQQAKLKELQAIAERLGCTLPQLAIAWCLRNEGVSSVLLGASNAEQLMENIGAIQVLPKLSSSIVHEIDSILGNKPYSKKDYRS
Muscarinic acetylcholine receptor M4 (Homo sapiens), sequence (P08173 whole entry, looked up): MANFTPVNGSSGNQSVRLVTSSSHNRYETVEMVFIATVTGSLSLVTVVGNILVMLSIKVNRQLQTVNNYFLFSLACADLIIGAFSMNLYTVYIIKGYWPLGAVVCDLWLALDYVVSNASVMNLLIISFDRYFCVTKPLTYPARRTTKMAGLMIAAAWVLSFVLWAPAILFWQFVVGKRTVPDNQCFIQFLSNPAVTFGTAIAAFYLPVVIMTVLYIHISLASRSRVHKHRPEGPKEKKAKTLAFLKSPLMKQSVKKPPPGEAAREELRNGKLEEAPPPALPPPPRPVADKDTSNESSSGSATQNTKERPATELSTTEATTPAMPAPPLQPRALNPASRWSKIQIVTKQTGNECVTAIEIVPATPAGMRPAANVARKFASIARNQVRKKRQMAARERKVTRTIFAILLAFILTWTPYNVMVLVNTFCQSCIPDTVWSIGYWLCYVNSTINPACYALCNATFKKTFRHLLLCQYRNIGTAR

Consider `COC(=O)c1ccccc1NC(=O)Nc1cccs1`, for which the cell count in assay [1] stood at 567. The inhibition in assay [1] is -11.5% (inactive); in assay [3], -29.5% (inactive); in assay [7], 10.3% (inactive); in assay [8] it was 11.6% (inactive). Moreover, the inhibition of aggregation in assay [2] is -4.6% (inactive). Moreover, the nuclei count was determined as 96.1% in assay [2] and 110% in assay [3]. For the same compound, the fluorescence slope in assay [4] was -0.425 (inactive); in assay [6], 0.00583 (inactive). Besides, the NADPH fluorescence slope in assay [5] is -9.4e-05 (inactive).
For `Cn1cnnc1SCC(=O)Nc1ccccc1Sc1ccccc1`, in assay [1], the cell count worked out at 740. For the same compound, the inhibition is 4% (inactive) in assay [1], -36.2% (inactive) in assay [3], 13.5% (inactive) in assay [7] and 8.17% (inactive) in assay [8]. Also, the inhibition of aggregation in assay [2] is -6.3% (inactive). In addition, the nuclei count in assay [2] is 93.3%; in assay [3], 127%. Moreover, the values for the fluorescence slope in assay [4] and in assay [6] were -0.215 (inactive) and 0.00628 (inactive), respectively. In assay [5], the NADPH fluorescence slope is -2.9e-05 (inactive).
As to `O=C(CN1CCCN(S(=O)(=O)c2ccc(Br)cc2)CC1)Nc1ccc2cn[nH]c2c1`, the cell count in assay [1] turned out to be 432. Besides, the inhibition in assay [1] is -1.3% (inactive); in assay [3] it was -23.3% (inactive); in assay [7] it was -14.5% (inactive); in assay [8] it was 2.45% (inactive). The inhibition of aggregation in assay [2] was 11% (inactive). The nuclei count in assay [2] is 103%; in assay [3] it was 134%. The figures for the fluorescence slope in assay [4] and in assay [6] were -0.517 (inactive) and 0.00424 (inactive), respectively. Besides, the NADPH fluorescence slope in assay [5] is -0.000173 (inactive).
Turning to `C=CCOc1ccc(C2C(C(=O)c3ccco3)=C(O)C(=O)N2Cc2cccnc2)cc1` (stereo not drawn), the cell count in assay [1] is 341. In addition, the inhibition was -7.7% (inactive) in assay [1], -61.9% (inactive) in assay [3], 17.4% (inactive) in assay [7] and 14.5% (inactive) in assay [8]. Besides, in assay [2], the inhibition of aggregation was -11.2% (inactive). For the same compound, the nuclei count is 107% in assay [2] and 103% in assay [3]. The fluorescence slope in assay [4] was -0.543 (inactive); in assay [6] it was 0.00458 (inactive). Further, in assay [5], the NADPH fluorescence slope was -0.000128 (inactive).
For `COc1ccccc1NC(=O)CC(NCc1ccccc1)C(=O)O` (stereo not drawn), the cell count in assay [1] stood at 405. Also, the inhibition is -8.3% (inactive) in assay [1], 14.4% (inactive) in assay [3], 8.88% (inactive) in assay [7] and 5.77% (inactive) in assay [8]. Besides, in assay [2], the inhibition of aggregation is -9.7% (inactive). Moreover, the nuclei count in assay [2] was determined as 63.1%; in assay [3], 100%. The fluorescence slope is -0.223 (inactive) in assay [4] and 0.00589 (inactive) in assay [6]. In assay [5], the NADPH fluorescence slope was -1.3e-05 (inactive).
Regarding `Cc1csc(NC(=O)c2sc3nc(-c4cccs4)ccc3c2N)n1`, the cell count in assay [1] worked out at 340. The inhibition in assay [1] was -1.9% (inactive); in assay [3] it was -5.9% (inactive); in assay [7], -19.2% (inactive); in assay [8] it was -115% (inactive). Moreover, the inhibition of aggregation in assay [2] is 30.2% (inactive). For the same compound, the nuclei count was 68.7% in assay [2] and 90.5% in assay [3]. Further, the fluorescence slope was -0.0131 (active) in assay [4] and 0.0189 (active) in assay [6]. For the same compound, the NADPH fluorescence slope in assay [5] was 2.9e-06 (inactive).
With `Cc1ccc(S(=O)(=O)NC(C(=O)OCC(=O)NC2CCS(=O)(=O)C2)C(C)C)cc1` (stereo not drawn), the cell count in assay [1] stood at 654. For the same compound, the inhibition in assay [1] was -10.1% (inactive); in assay [3], -40.2% (inactive); in assay [7] it was -14% (inactive); in assay [8], 18.4% (inactive). Further, the inhibition of aggregation in assay [2] was 9.6% (inactive). In addition, the figures for the nuclei count in assay [2] and in assay [3] were 93.4% and 109%, respectively. Moreover, the fluorescence slope is -0.578 (inactive) in assay [4] and 0.0094 (inactive) in assay [6]. The NADPH fluorescence slope in assay [5] was 9.1e-06 (inactive).
`COc1cc(OC)c(C(=O)Nc2ccc(N(C)C)cc2)cc1OC`: the cell count in assay [1] worked out at 369. In addition, the inhibition in assay [1] was 5.2% (inactive); in assay [3], -85.5% (inactive); in assay [7], -79.1% (inactive); in assay [8] it was 99.1% (active). Further, in assay [2], the inhibition of aggregation was 7.1% (inactive). The nuclei count in assay [2] was determined as 94%; in assay [3], 116%. Moreover, the fluorescence slope in assay [4] was -0.448 (inactive); in assay [6] it was 0.00454 (inactive). Moreover, the NADPH fluorescence slope in assay [5] was -4.1e-05 (inactive).
In the case of `O=C1c2ccccc2-c2nc3ncnn3c(-c3ccccc3)c21`, the cell count in assay [1] was 377. Besides, the inhibition in assay [1] is -7.8% (inactive); in assay [3] it was -6.8% (inactive); in assay [7], -11.4% (inactive); in assay [8], 1.41% (inactive). Also, the inhibition of aggregation in assay [2] is -4.5% (inactive). Besides, the nuclei count worked out at 83.8% in assay [2] and 107% in assay [3]. In addition, the fluorescence slope is -0.432 (inactive) in assay [4] and 0.00449 (inactive) in assay [6]. The NADPH fluorescence slope in assay [5] is -0.000383 (inactive).
In the case of `CCOC(=O)c1c(NC(=O)c2ccoc2C)sc2c1CCC2`, the cell count in assay [1] stood at 310. Further, the inhibition in assay [1] is 0% (inactive); in assay [3], -3.2% (inactive); in assay [7] it was 15.7% (inactive); in assay [8], -10.1% (inactive). The inhibition of aggregation in assay [2] was -0.4% (inactive). The results for the nuclei count in assay [2] and in assay [3] were 96.2% and 96.3%, respectively. In addition, the fluorescence slope in assay [4] is -0.407 (inactive); in assay [6], 0.00584 (inactive). Further, the NADPH fluorescence slope in assay [5] is -1.2e-05 (inactive).
As for `COc1cccc(OCc2nc3c4cnn(-c5ccccc5)c4ncn3n2)c1`, the cell count in assay [1] is 418. In addition, the inhibition in assay [1] was -6.7% (inactive); in assay [3], -118% (inactive); in assay [7], 8.13% (inactive); in assay [8], -16.4% (inactive). Besides, the inhibition of aggregation in assay [2] was -8.8% (inactive). The nuclei count is 104% in assay [2] and 110% in assay [3]. In addition, the fluorescence slope is -0.576 (inactive) in assay [4] and 0.00593 (inactive) in assay [6]. Moreover, the NADPH fluorescence slope in assay [5] was 1.4e-05 (inactive).
As to `CCOC(=O)c1cnc(-n2nc(C)cc2C)nc1Nc1cccc(C(C)=O)c1`, the cell count in assay [1] came out at 634. The inhibition is -25.9% (inactive) in assay [1], 15.1% (inactive) in assay [3], -13.6% (inactive) in assay [7] and -13% (inactive) in assay [8]. Besides, in assay [2], the inhibition of aggregation is -14% (inactive). Besides, the nuclei count in assay [2] is 104%; in assay [3], 111%. Moreover, the fluorescence slope was -0.567 (inactive) in assay [4] and 0.00544 (inactive) in assay [6]. For the same compound, the NADPH fluorescence slope in assay [5] is -1.4e-05 (inactive).
Regarding `COC(=O)c1ccccc1NC(=O)c1cc(-c2ccc(OC)c(OC)c2)on1`, the cell count in assay [1] turned out to be 443. For the same compound, the inhibition in assay [1] was -28.4% (inactive); in assay [3], -29.1% (inactive); in assay [7] it was 3.07% (inactive); in assay [8] it was 5.03% (inactive). Further, the inhibition of aggregation in assay [2] is -3.3% (inactive). For the same compound, the nuclei count in assay [2] worked out at 104%; in assay [3], 111%. For the same compound, the fluorescence slope is -0.269 (inactive) in assay [4] and 0.00826 (inactive) in assay [6]. The NADPH fluorescence slope in assay [5] is -3.4e-05 (inactive).
